Experimental data as given in ChEMBL document CHEMBL3596093, “Synthesis and antimicrobial evaluation of 5-aryl-1,2,4-triazole-3-thione derivatives containing a rhodanine moiety” (2015).
Values after ≈ are worked out from the molar mass of the structure shown.

Assays:
Staphylococcus aureus [1] = test: Antibacterial activity against Staphylococcus aureus RN4220 after 24 hrs by two-fold serial dilution method; type: functional; settings: RN4220, 24 h
Method in brief: (§1)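 Broth microdilution MIC. Bacteria grown to mid-log phase in Mueller-Hinton broth, diluted 1000-fold, about 10^5 CFU/mL. Compounds from DMSO stocks, two-fold serial dilution from a final 64 µg/mL. Incubation at 37 °C for 24 h. Growth read as absorbance at 630 nm on a microplate reader. Run in triplicate.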

Staphylococcus aureus [2] = test: Antibacterial activity against Staphylococcus aureus KCTC 209 after 24 hrs by two-fold serial dilution method; type: functional; settings: KCTC 209, 24 h
Method in brief: (§2)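 Strains grown to mid-log phase in Mueller-Hinton broth, then diluted 1000-fold in the same broth to about 10^5 CFU/mL. Compounds were made up as DMSO stocks and two-fold serially diluted from a final top concentration of 64 µg/mL. Incubation was 37 °C for 24 h. Growth was read as absorbance at 630 nm on a microplate reader. MIC assays were run in triplicate.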

Staphylococcus aureus [3] = test: Antibacterial activity against Staphylococcus aureus KCTC 503 after 24 hrs by two-fold serial dilution method; type: functional; settings: KCTC 503, 24 h; method in brief: as §2
Streptococcus mutans [4] = test: Antibacterial activity against Streptococcus mutans 3065 after 24 hrs by two-fold serial dilution method; type: functional; settings: Streptococcus mutans, 3065, 24 h; method in brief: as §2
Escherichia coli [5] = test: Antibacterial activity against Escherichia coli KCTC 1924 after 24 hrs by two-fold serial dilution method; type: functional; settings: KCTC 1924, 24 h; method in brief: as §2
Escherichia coli [6] = test: Antibacterial activity against Escherichia coli CCARM 1356 after 24 hrs by two-fold serial dilution method; type: functional; settings: CCARM 1356, 24 h; method in brief: as §2
Pseudomonas aeruginosa [7] = test: Antibacterial activity against Pseudomonas aeruginosa 2742 after 24 hrs by two-fold serial dilution method; type: functional; settings: Pseudomonas aeruginosa, 2742, 24 h; method in brief: as §2
Pseudomonas aeruginosa [8] = test: Antibacterial activity against Pseudomonas aeruginosa 2004 after 24 hrs by two-fold serial dilution method; type: functional; settings: Pseudomonas aeruginosa, 2004, 24 h; method in brief: as §2
Salmonella typhimurium = test: Antibacterial activity against Salmonella typhimurium 2421 after 24 hrs by two-fold serial dilution method; type: functional, Salmonella enterica subsp. enterica serovar Typhimurium; settings: Salmonella enterica, 2421, 24 h; method in brief: as §2
Candida albicans = test: Antifungal activity against Candida albicans 7535 after 24 hrs by two-fold serial dilution method; type: functional; settings: Candida albicans, 7535, 24 h
Staphylococcus aureus [9] = test: Bactericidal activity against Staphylococcus aureus RN4220 after 24 hrs by agar plate method; type: functional; settings: RN4220, 24 h
Method in brief: (§3)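 Samples of 5 µL from MIC wells with no visible growth were plated onto fresh Mueller-Hinton agar and incubated a further 24 h at 37 °C. MBC is the lowest concentration giving no visible colony growth on the agar. Assays were run in triplicate.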

Staphylococcus aureus [10] = test: Bactericidal activity against Staphylococcus aureus KCTC 503 after 24 hrs by agar plate method; type: functional; settings: KCTC 503, 24 h
Method in brief: (§4)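 5 µL from each well without visible growth plated on fresh Mueller-Hinton agar, then 37 °C for a further 24 h. MBC is the lowest concentration giving no visible colonies. Run in triplicate.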

Streptococcus mutans [11] = test: Bactericidal activity against Streptococcus mutans 3065 after 24 hrs by agar plate method; type: functional; settings: Streptococcus mutans, 3065, 24 h; method in brief: as §3
[12] = test system: Staphylococcus aureus subsp. aureus RN4220; test: Ratio of MBC to MIC for Staphylococcus aureus RN4220; type: functional
Method in brief: (§5)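 The ratio divides MBC by MIC for the same strain. MIC comes from two-fold broth microdilution in Mueller-Hinton broth (about 10^5 CFU/mL, 37 °C, 24 h, absorbance at 630 nm). MBC comes from subculturing 5 µL from clear wells onto Mueller-Hinton agar for another 24 h at 37 °C, taken as the lowest concentration with no colonies.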

Staphylococcus aureus [13] = test: Ratio of MBC to MIC for Staphylococcus aureus KCTC 503; type: functional; method in brief: as §5
Staphylococcus aureus [14] = test: Antibacterial activity against methicillin-resistant Staphylococcus aureus CCARM 3167 after 24 hrs by two-fold serial dilution method; type: functional; settings: CCARM 3167, 24 h; method in brief: as §1
Staphylococcus aureus [15] = test: Antibacterial activity against methicillin-resistant Staphylococcus aureus CCARM 3506 after 24 hrs by two-fold serial dilution method; type: functional; settings: CCARM 3506, 24 h; method in brief: as §1
Staphylococcus aureus [16] = test: Antibacterial activity against quinolone-resistant Staphylococcus aureus CCARM 3505 after 24 hrs by two-fold serial dilution method; type: functional; settings: CCARM 3505, 24 h; method in brief: as §1
Staphylococcus aureus [17] = test: Antibacterial activity against quinolone-resistant Staphylococcus aureus CCARM 3519 after 24 hrs by two-fold serial dilution method; type: functional; settings: CCARM 3519, 24 h; method in brief: as §1
Staphylococcus aureus [18] = test: Bactericidal activity against methicillin-resistant Staphylococcus aureus CCARM 3167 after 24 hrs by agar plate method; type: functional; settings: CCARM 3167, 24 h; method in brief: as §4
Staphylococcus aureus [19] = test: Bactericidal activity against methicillin-resistant Staphylococcus aureus CCARM 3506 after 24 hrs by agar plate method; type: functional; settings: CCARM 3506, 24 h; method in brief: as §4
Staphylococcus aureus [20] = test: Bactericidal activity against quinolone-resistant Staphylococcus aureus CCARM 3505 after 24 hrs by agar plate method; type: functional; settings: CCARM 3505, 24 h; method in brief: as §4
Staphylococcus aureus [21] = test: Bactericidal activity against quinolone-resistant Staphylococcus aureus CCARM 3519 after 24 hrs by agar plate method; type: functional; settings: CCARM 3519, 24 h; method in brief: as §4
Staphylococcus aureus [22] = test: Bactericidal activity against Staphylococcus aureus KCTC 209 after 24 hrs by agar plate method; type: functional; settings: KCTC 209, 24 h; method in brief: as §3
Escherichia coli [23] = test: Bactericidal activity against Escherichia coli KCTC 1924 after 24 hrs by agar plate method; type: functional; settings: KCTC 1924, 24 h; method in brief: as §3
Escherichia coli [24] = test: Ratio of MBC to MIC for Escherichia coli KCTC 1924; type: functional; method in brief: as §5

| Compound | MIC (Staphylococcus aureus [1]) [µg/mL] | MIC (Staphylococcus aureus [2]) [µg/mL] | MIC (Staphylococcus aureus [3]) [µg/mL] | MIC (Streptococcus mutans [4]) [µg/mL] | MIC (Escherichia coli [5]) [µg/mL] | MIC (Escherichia coli [6]) [µg/mL] | MIC (Pseudomonas aeruginosa [7]) [µg/mL] | MIC (Pseudomonas aeruginosa [8]) [µg/mL] | MIC (Salmonella typhimurium) [µg/mL] | MIC (Candida albicans) [µg/mL] | MBC (Staphylococcus aureus [9]) [µg/mL] | MBC (Staphylococcus aureus [10]) [µg/mL] | MBC (Streptococcus mutans [11]) [µg/mL] | MIC (Staphylococcus aureus [14]) [µg/mL] | MIC (Staphylococcus aureus [15]) [µg/mL] | MIC (Staphylococcus aureus [16]) [µg/mL] | MIC (Staphylococcus aureus [17]) [µg/mL] | MBC (Staphylococcus aureus [18]) [µg/mL] | MBC (Staphylococcus aureus [19]) [µg/mL] | MBC (Staphylococcus aureus [21]) [µg/mL] | further results |
| --- | --- | --- | --- | --- | --- | --- | --- | --- | --- | --- | --- | --- | --- | --- | --- | --- | --- | --- | --- | --- | --- |
| O=C(O)[C@H](Cc1ccccc1)N1C(=O)/C(=C/c2ccc(/C=N/n3c(-c4ccccc4Br)n[nH]c3=S)cc2)SC1=S | 8 (≈ 12.3 µM) | > 64 | 8 (≈ 12.3 µM) | 8 (≈ 12.3 µM) | > 128 | > 128 | > 128 | > 128 | > 128 | > 64 | 16 (≈ 24.6 µM) | 8 (≈ 12.3 µM) | 32 (≈ 49.2 µM) | 8 (≈ 12.3 µM) | 16 (≈ 24.6 µM) | 8 (≈ 12.3 µM) | 8 (≈ 12.3 µM) | 16 (≈ 24.6 µM) | 32 (≈ 49.2 µM) | 32 (≈ 49.2 µM) | Ratio [12]: 2; Ratio (Staphylococcus aureus [13]): <=4; MBC (Staphylococcus aureus [20]): 32 µg/mL (≈ 49.2 µM) |
| O=C(O)[C@H](Cc1ccccc1)N1C(=O)/C(=C/c2ccc(/C=N/n3c(-c4ccc(Cl)cc4)n[nH]c3=S)cc2)SC1=S | 8 (≈ 13.2 µM) | > 64 | 16 (≈ 26.4 µM) | 16 (≈ 26.4 µM) | > 128 | > 128 | > 128 | > 128 | > 128 | > 64 | 16 (≈ 26.4 µM) | 128 (≈ 211 µM) | 32 (≈ 52.8 µM) | 8 (≈ 13.2 µM) | 16 (≈ 26.4 µM) | 16 (≈ 26.4 µM) | 16 (≈ 26.4 µM) | 64 (≈ 106 µM) | 128 (≈ 211 µM) | 128 (≈ 211 µM) | Ratio [12]: 2; MBC (Staphylococcus aureus [20]): 64 µg/mL (≈ 106 µM) |
| O=C(O)CN1C(=O)/C(=C/c2ccc(/C=N/n3c(-c4ccc(F)cc4)n[nH]c3=S)cc2)SC1=S | 64 (≈ 128 µM) | 64 (≈ 128 µM) | > 64 | > 64 | > 128 | > 128 | > 128 | > 128 | > 128 | > 64 | > 256 | – | – | 16 (≈ 32 µM) | > 64 | > 64 | 32 (≈ 64.1 µM) | > 128 | – | > 256 | MBC (Staphylococcus aureus [22]): > 256 µg/mL |
| O=C(O)CN1C(=O)/C(=C/c2ccc(/C=N/n3c(-c4ccccc4Cl)n[nH]c3=S)cc2)SC1=S | 64 (≈ 124 µM) | > 64 | > 64 | > 64 | 64 (≈ 124 µM) | > 128 | > 128 | > 128 | > 128 | > 64 | 256 (≈ 496 µM) | – | – | > 64 | > 64 | > 64 | > 64 | – | – | – | MBC (Escherichia coli [23]): 128 µg/mL (≈ 248 µM); Ratio (Escherichia coli [24]): <=4 |
| Cc1ccccc1-c1n[nH]c(=S)n1/N=C/c1ccc(/C=C2\SC(=S)N([C@@H](Cc3ccccc3)C(=O)O)C2=O)cc1 | 16 (≈ 27.3 µM) | > 64 | 16 (≈ 27.3 µM) | 8 (≈ 13.7 µM) | 64 (≈ 109 µM) | > 128 | > 128 | > 128 | > 128 | > 64 | 64 (≈ 109 µM) | 32 (≈ 54.6 µM) | 16 (≈ 27.3 µM) | 16 (≈ 27.3 µM) | 16 (≈ 27.3 µM) | 16 (≈ 27.3 µM) | 16 (≈ 27.3 µM) | 32 (≈ 54.6 µM) | 64 (≈ 109 µM) | > 128 | MBC (Escherichia coli [23]): 64 µg/mL (≈ 109 µM); Ratio (Staphylococcus aureus [13]): <=4; Ratio (Escherichia coli [24]): <=4; MBC (Staphylococcus aureus [20]): 64 µg/mL (≈ 109 µM) |
